Broadly, the inhibition is the percentage by which the read-out fell short of the control. The term EC50 denotes the concentration at which the effect is half-maximal. A low value points to greater potency. For orientation: EC30 means the concentration needed for an effect of 30%. Higher therefore signals a need for much substance.

This is an account of results in ChEMBL document CHEMBL1135531, “Cardiovascular characterization of [1,4]thiazino[3,4-c][1,2,4]oxadiazol-1-one derivatives: selective myocardial calcium channel modulators” (J Med Chem, 2002).

For assay [1], the species on record is Cavia porcellus. Kind of assay: Percent inhibition of calcium-induced contraction on K+-depolarized guinea-pig aortic strip at 5 x 10 e-5M. It is filed as functional. Particulars: Aorta.
The species entered for assay [2] is Cavia porcellus. In words: Effective drug concentration for negative inotropic activity was determined; Range is from 1.35-2.05 (10e-6 M). The format is functional, organism-based. The essentials: (§1)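 Left atria from female guinea pigs (300-400 g) in Tyrode PSS, pH 7.4, 95% O2/5% CO2, 35 °C. Driven at 1 Hz with 0.6-0.8 ms pulses at about 50% threshold voltage; isometric force recorded. Cumulative 0.1-100 µM in DMSO (≤0.3% in bath), each added at steady state. EC50 by Probit log concentration-response analysis (n = 6-8), not calculated when maximum effect <50%.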

The species entered for assay [3] is Cavia porcellus. Kind of assay: Negative chronotropic activity in isolated guinea pig right atrium. The format is functional, Cardiac atrium.
The species entered for assay [4] is Cavia porcellus. In words: Negative inotropic activity in isolated guinea pig left atrium. The format is functional, Cardiac atrium.
For assay [5], the species on record is Cavia porcellus. In words: Effective drug concentration for negative inotropic activity was determined; Range is from 0.41-0.72 (10e-6 M). The format is functional. In a few lines:
as §1

Assay [6] is filed under the species Cavia porcellus. In words: Effective drug concentration for negative inotropic activity was determined; Range is from 0.55-0.93 (10e-6 M). The format is functional. In a few lines:
as §1

The species named for assay [7] is Cavia porcellus. Kind of assay: Effective drug concentration for negative inotropic activity was determined; Range is from 0.43-0.56 (10e-6 M). The format is functional. In a few lines:
as §1

For assay [8], the species on record is Cavia porcellus. Kind of assay: Effective drug concentration for negative inotropic activity was determined; Range is from 1.03-1.45 (10e-6 M). It is filed as functional. In a few lines:
as §1

The species entered for assay [9] is Cavia porcellus. In words: Effective drug concentration for negative inotropic activity was determined; Range is from 0.23-0.43 (10e-6 M). It is filed as functional. The essentials:
as §1

The species entered for assay [10] is Cavia porcellus. In words: Effective drug concentration for negative inotropic activity was determined; Range is from 1.34-2.19 (10e-6 M). The format is functional, organism-based. In a few lines: as §1
Assay [11] is filed under the species Cavia porcellus. In words: Effective drug concentration for negative inotropic activity was determined; Range is from 1.02-1.98 (10e-6 M). It is filed as functional. In a few lines:
as §1

The species named for assay [12] is Cavia porcellus. Kind of assay: Effective drug concentration for negative inotropic activity was determined; Range is from 0.65-1.05 (10e-6 M). It is filed as functional. In a few lines:
as §1

Assay [13] is filed under the species Cavia porcellus. Kind of assay: Effective drug concentration for negative inotropic activity; Range is from 0.41-0.65 (10e-6 M). It is filed as functional. The essentials:
as §1

Assay [14] is filed under the species Cavia porcellus. Kind of assay: Effective drug concentration for negative inotropic activity was determined; Range is from 0.18-0.30 (10e-6 M). It is filed as functional. In a few lines: as §1
The species entered for assay [15] is Cavia porcellus. Kind of assay: Effective drug concentration for negative inotropic activity. The format is functional. The essentials: as §1
The species entered for assay [16] is Cavia porcellus. Kind of assay: Effective drug concentration for negative inotropic activity was determined; Range is from 2.35-3.10 (10e-6 M). The format is functional. The essentials:
as §1

The species named for assay [17] is Cavia porcellus. Kind of assay: Effective drug concentration for negative inotropic activity was determined; Range is from 0.46-0.92 (10e-6 M). The format is functional. The essentials:
as §1

The species entered for assay [18] is Cavia porcellus. In words: Effective drug concentration for negative inotropic activity was determined; Range is from 1.35-2.23 (10e-6 M). It is filed as functional, organism-based. The essentials: as §1
Assay [19] is filed under the species Cavia porcellus. In words: Effective drug concentration for negative inotropic activity was determined; Range is from 3.67-4.52 (10e-6 M). It is filed as functional, organism-based. The essentials:
as §1

The species named for assay [20] is Cavia porcellus. In words: Effective drug concentration for negative inotropic activity was determined; Range is from 0.61-0.85 (10e-6 M). It is filed as functional. The essentials:
as §1

Assay [21] is filed under the species Cavia porcellus. Kind of assay: Effective drug concentration for negative inotropic activity was determined; Range is from 1.67-2.83 (10e-6 M). The format is functional, organism-based. In a few lines:
as §1

For assay [22], the species on record is Cavia porcellus. In words: Effective drug concentration for negative inotropic activity was determined; Range is from 5.99-7.13 (10e-6 M). The format is functional, organism-based. In a few lines:
as §1

For assay [23], the species on record is Cavia porcellus. Kind of assay: Effective drug concentration for negative inotropic activity was determined; Range is from 0.53-0.64 (10e-6 M). The format is functional. The essentials: as §1
The species entered for assay [24] is Cavia porcellus. Kind of assay: Effective drug concentration for negative inotropic activity was determined; Range is from 0.70-0.85 (10e-6 M). The format is functional.
For assay [25], the species on record is Cavia porcellus. In words: Effective drug concentration (EC30) for negative chronotropic activity was determined; Range is from 0.064-0.075 (10e-6 M). The format is functional.

On to `CC1=CSC(O)(c2ccc([N+](=O)[O-])cc2)c2noc(=O)n21` (centres undefined), for which the inhibition at 50 µM in [1] was determined as 19%. In addition, the EC50 in assay [2] came to 1650 nM. In addition, the Decrease was 16% in [3] and 73% in [4].
With `COc1ccc(C2(O)SC=C(C)n3c2noc3=O)cc1` (centres undefined), the inhibition at 50 µM in assay [1] came out at 18%. Further, the midpoint of the response in assay [5], the EC50, lay at 520 nM. The values for the Decrease in assay [3] and in [4] were 12% and 76%, respectively.
Regarding `CC1=CSC(O)(c2ccc(C#N)cc2)c2noc(=O)n21` (centres undefined), in [1], the inhibition at 50 µM is 13%. For the same molecule, the EC50 in assay [6] is 760 nM. Further, the Decrease was found to be 30% in [3] and 76% in assay [4].
Turning to `COc1cccc(C2(O)SC=C(C)n3c2noc3=O)c1` (centres undefined), in assay [1], the inhibition at 50 µM stood at 10%. In addition, the Decrease in [3] is on record as 16%; in [4], 86%. The EC50 in assay [7] was found to be 490 nM.
With `CC1=CSC(O)(c2ccc(F)cc2)c2noc(=O)n21` (centres undefined), the inhibition at 50 µM in assay [1] came to 8%. Also, in assay [8], the EC50 was found to be 1210 nM. In addition, the Decrease turned out to be 10% in assay [3] and 74% in assay [4].
Take `CC1=CSC(O)(c2ccc(Br)cc2)c2noc(=O)n21` (centres undefined): the inhibition at 50 µM in [1] was 12%. Besides, it took 320 nM to reach a half-maximal effect in [9] (EC50). Moreover, the Decrease came out at 18% in assay [3] and 97% in [4].
Consider `CC1=Cn2c(noc2=O)C(O)(c2ccc(Cl)cc2)S1` (centres undefined), for which, in [1], the inhibition at 50 µM worked out at 15%. Further, the EC50 in assay [10] was found to be 1720 nM. Also, the Decrease was found to be 11% in [3] and 71% in assay [4].
Turning to `CC1=C(C)n2c(noc2=O)C(O)(c2ccc(Cl)cc2)S1` (centres undefined), the inhibition at 50 µM in assay [1] came to 28%. Moreover, the EC50 in assay [11] stood at 1420 nM. Besides, the Decrease in assay [3] turned out to be 19%; in [4], 70%.
Regarding `CC1=CSC(O)(c2ccc(Cl)cc2)c2noc(=O)n21` (centres undefined), in assay [1], the inhibition at 50 µM worked out at 26%. Besides, the Decrease is 18% in assay [3] and 80% in [4]. In [12], this molecule returned an EC50 of 800 nM.
Regarding `O=c1onc2n1-c1ccccc1SC2(O)c1ccc(Cl)cc1` (centres undefined), in assay [1], the inhibition at 50 µM was found to be 40%. Also, in assay [13], a half-maximal response (EC50) required 520 nM. Also, the Decrease in assay [3] is listed as 21%; in assay [4] it was 94%.
Consider `CC1=CSC(O)(c2ccccc2)c2noc(=O)n21` (centres undefined), for which the inhibition at 50 µM in assay [1] amounted to 4%. Also, in [14], it took 230 nM to reach a half-maximal effect (EC50). The Decrease in [3] is reported as 14%; in assay [4], 95%.
Regarding `CC1=CSC(OCC(C)C)(c2ccc(Cl)cc2)c2noc(=O)n21` (centres undefined), the inhibition at 50 µM in assay [1] worked out at 37%. For the same molecule, the Decrease in assay [3] stood at 15%; in [4], 83%. This molecule also came in with an EC50 in assay [15] of 560 nM.
For `COC1(c2ccc(Cl)cc2)SC=C(C)n2c1noc2=O` (centres undefined), the inhibition at 50 µM in assay [1] was 14%. The Decrease in assay [3] is 22%; in assay [4] it was 62%. In assay [15], this molecule gave an EC50 of 1540 nM.
As for `CC1=CSC(O)(c2ccc(-c3ccccc3)cc2)c2noc(=O)n21` (centres undefined), the inhibition at 50 µM in assay [1] was 9%. Further, the values for the Decrease in [3] and in [4] were 18% and 71%, respectively. The molecule also displayed a concentration giving a half-maximal response (EC50) in assay [16] of 2650 nM.
For the molecule `CC1=CSC(O)(c2cccc(Cl)c2)c2noc(=O)n21` (centres undefined), the inhibition at 50 µM in assay [1] came out at 17%. The Decrease stood at 34% in [3] and 88% in assay [4]. It took 650 nM to reach a half-maximal effect in [17] (EC50).
On to `CC1=CSC(O)(c2cccc([N+](=O)[O-])c2)c2noc(=O)n21` (centres undefined), for which the inhibition at 50 µM in assay [1] came to 19%. The EC50 in assay [18] came out at 1760 nM. Besides, the values for the Decrease in [3] and in [4] were 13% and 68%, respectively.
As for `O=c1onc2n1C=CSC2(O)c1ccc(Cl)cc1` (centres undefined), the inhibition at 50 µM in assay [1] was 10%. Further, the Decrease stood at 7% in [3] and 78% in assay [4]. Further, in assay [19], the EC50 turned out to be 4070 nM.
On to `CC1=CSC(O)(c2cccc(C)c2)c2noc(=O)n21` (centres undefined), for which the inhibition at 50 µM in assay [1] worked out at 12%. Moreover, the EC50 in assay [20] came to 720 nM. The Decrease is listed as 10% in assay [3] and 89% in assay [4].
`CC1=CSC(O)(c2cccc(C(F)(F)F)c2)c2noc(=O)n21` (centres undefined): the inhibition at 50 µM in [1] came to 37%. Moreover, the Decrease in assay [3] worked out at 20%; in [4], 96%. For the same molecule, the EC50 in [21] was found to be 2170 nM.
In the case of `O=c1onc2n1C=CSC2(O)c1ccccc1` (centres undefined), the inhibition at 50 µM in assay [1] is 11%. The Decrease in assay [3] was 14%; in assay [4], 74%. The molecule further registered an EC50 in [22] of 6580 nM.
On to `CC1=CSC(O)(c2ccc(C)cc2)c2noc(=O)n21` (centres undefined), for which the inhibition at 50 µM in assay [1] turned out to be 5%. For the same molecule, the results for the Decrease in [3] and in assay [4] were 13% and 82%, respectively. In assay [23], this molecule had an EC50 of 570 nM.
Take `COc1ccc([C@@H]2Sc3ccccc3N(CCN(C)C)C(=O)[C@@H]2OC(C)=O)cc1` [DILTIAZEM]: the inhibition at 50 µM in assay [1] turned out to be 88%. It took 790 nM to reach a half-maximal effect in assay [24] (EC50). The same molecule came in with an EC30 in [25] of 70 nM. For the same molecule, the Decrease in assay [3] is reported as 94%; in [4] it was 78%.
